This is an account of results in ChEMBL document CHEMBL4513216, “Probing the Open Global Health Chemical Diversity Library for Multistage-Active Starting Points for Next-Generation Antimalarials” (ACS Infect Dis, 2020).

SMILES strings stand for the structures.

This series can be described thus: Toxicity liver stage against HepG2, at 10uM. On the set-up: test concentration 10 uM, cell line HepG2-A16-CD81EGFP. The settings on record: human, HepG2-A16-CD81EGFP cells; read-out: INHIBITION
Format: cell-based. A digest of the protocol: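 Uninfected HepG2-A16-CD81EGFP cells, 3 × 10^3 per well, 1536-well, plated on prespotted compound at 10 μM final, parasite-free screening media added to match infected plates; puromycin 10 μM positive, DMSO 0.5% negative; run in parallel with 48 h PbLuc assay at 37 °C, 5% CO2; viability by CellTiter-Glo luminescence, normalized to controls.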

Take `CCOCCCNC(=O)c1cc(C(C)C)nc(N2CCCCCC2)n1`: the cytotoxicity at 10 µM was 8.53%.

For `Cc1ccc(C)c(SCC(=O)Nc2cccc(C(=O)N(C)C)n2)c1`, the cytotoxicity at 10 µM was -9.9%. Then `CCOC(C)C(=O)N1CCCN(Cc2csc(CC)n2)CC1` (stereo unspecified), with -13%. To `CNC(=O)[C@@H]1COC[C@H]2CN(C(=O)c3ccc(C)c(F)c3)C[C@H]21` belongs 0.165%.

Turning to `c1cc(CO[C@@H]2CC[C@H]3[C@H]2OCCN3CC2CCOCC2)ccn1`, the cytotoxicity at 10 µM stood at 26.9%.

Consider `Cn1cccc1C(=O)N[C@@H]1CN(S(C)(=O)=O)[C@@H]2COC[C@@H]21`, for which the cytotoxicity at 10 µM was 14.1%. To `Cc1csc(N2CCN(C(=O)C(C)n3cncn3)CC2)n1` (stereo unspecified) belongs 0.652%. Then `O=C(C1SCCc2sccc21)N1CCN(CCO)CC1` (stereo unspecified), with -19.8%; and `Cc1cc(Cl)c(C)c(S(=O)(=O)N2CCN(Cc3ccccn3)CC2)c1Cl`, with -7.06%; and `CC(C)c1nn(C)c(N(C)C)c1CNCc1ccnn1C`, with 0.926%. To `COc1ccc(CN2CCC(O)CC2)c(OC)c1` belongs -9.18%. On to `CC(C)CN1CCS(=O)(=O)[C@@H]2CCN(S(=O)(=O)N(C)C)CC[C@@H]21`, for which the cytotoxicity at 10 µM came out at 7.25%.

For `Cc1nc(N2CCCC2)ncc1-c1cc(O)nc(N2CCCCC2)n1`, the cytotoxicity at 10 µM was determined as 10.7%.

As for `Cn1ccc(C(=O)N2CCc3[nH]nc(Nc4ccccc4)c3C2)n1`, the cytotoxicity at 10 µM stood at 5.21%.

Take `CC(NCCCn1ccnc1)c1ccc(N2CCOC2=O)cc1` (stereo unspecified): the cytotoxicity at 10 µM was -8.48%. To `COCCCNC(=O)CN1CCCC1c1c(C)nn(C)c1Cl` (stereo unspecified) belongs 6.69%; to `CC1CCN(C(=O)c2ccn(COc3ccc(F)cc3)n2)CC1`, -9.38%; to `O=C(CCNC(=O)c1ccoc1)NCc1ccccc1F`, 1.76%. Then `OC1CCCOC12CCN(CCCOc1ccccc1F)CC2` (stereo unspecified), with 3.4%; and `CNS(=O)(=O)c1ccc(CN2CCN3CCNC(=O)C3C2)cc1` (stereo unspecified), with -6.22%. To `Cc1cc(C(=O)N2CCCC2)ccc1NS(C)(=O)=O` belongs 0.535%; to `O=C(CN1CCC(c2nnc(C(F)(F)F)o2)CC1)NCc1ccccc1`, 2.51%; to `O=C(O)C(c1ccc2[nH]ccc2c1)N1CCOCC1` (stereo unspecified), 13.1%. In the case of `CN1CCCN(C(=O)c2cccc(S(=O)(=O)NCC3(C)COC3)c2)CC1`, the cytotoxicity at 10 µM is -6.63%. To `CC(=O)Nc1nc2c(s1)CN(CC(=O)Nc1ccc(C)c(Cl)c1)CC2` belongs -6.17%; to `Cn1cccc1C(=O)NC[C@H]1C[C@@H]2CN(C(=O)c3ccco3)C[C@@H]2O1`, -105%. As to `COCCC1COC2(CCN(C(=O)C3CCCCC3)CC2)C1` (stereo unspecified), the cytotoxicity at 10 µM is 7.4%. To `Cc1c[nH]c(CN(C)C(=O)CCn2cnc3ccccc32)n1` belongs 9.67%; to `O=C(NCc1ccccn1)NC1CCOc2ccccc21` (stereo unspecified), -8.99%; to `CC(C)C(NC(=O)C1CCCC1)c1cc(O)nc(-c2cccnc2)n1` (stereo unspecified), 9.82%. Then `CCNc1cc2c(nn1)CCN(C(=O)CC1CCCC1)C2`, with -3.87%; and `Cc1cc(NCCCNc2cccnc2)n2nc(C)c(C)c2n1`, with 2.35%.

`O=C(Cc1cccc(F)c1)NCCNCc1ccco1`: the cytotoxicity at 10 µM was -6.08%. Then `Cc1nn(C)cc1S(=O)(=O)NCC(C)Cn1cc(Cl)cn1` (stereo unspecified), with 0.197%. Then `Cc1ncsc1C(=O)NC1CCN(Cc2ccc(C(N)=O)cc2)CC1`, with -15%; and `c1coc(CN2CCCC3(COCCN(Cc4c[nH]nn4)C3)C2)c1` (stereo unspecified), with -12.2%; and `Cc1noc(C)c1C(=O)N1C[C@@H]2CC[C@H]1CN(c1cnccn1)C2`, with 8.32%. To `CC(C)c1n[nH]c(C2CN(C(=O)c3cc4c(s3)CCC4)CCO2)n1` (stereo unspecified) belongs -11%; to `Cc1cc(C[C@@H]2COC[C@@H]2NC(=O)CN2CCCC2)on1`, -30.2%.

Turning to `Cc1cc(C(=O)NCc2ccc(F)cc2)nc(C2CCCN2C)n1` (stereo unspecified), the cytotoxicity at 10 µM is -28.7%. Then `CCc1nccn1C1CCCN(C(=O)c2cnc3onc(C)c3c2)C1` (stereo unspecified), with -15.9%. Then `Cc1cc(NCc2cc3n(n2)CCCN(S(C)(=O)=O)C3)ncn1`, with -14.3%.

`Cc1cccc(C)c1OC1CN(C(=O)C2CCN(C(=O)N(C)C)CC2)C1`: the cytotoxicity at 10 µM turned out to be 2.69%. To `Cc1nccn1-c1cc(CNS(=O)(=O)N2CCCC(C)C2)ccn1` (stereo unspecified) belongs -2.42%; to `CCCN(c1ccccc1C(=O)O)S(=O)(=O)c1cccc2cccnc12`, -3.89%; to `NC(=O)c1cnc(NCC(=O)NCc2ccccc2)c(Cl)c1`, 3.89%. To `Cc1cc(CNC(=O)NCCOc2ccc(F)c(F)c2)on1` belongs 16.3%.

Consider `COc1cc(OC)cc(-c2cc(N)on2)c1`, for which the cytotoxicity at 10 µM amounted to 7.79%. Take `Cc1ccc2nc(C(=O)N3CCC(CCn4cccn4)CC3)cn2c1`: the cytotoxicity at 10 µM was -18.3%. To `Cc1cc(C)cc(N(CCC#N)C(=O)CN2CCCC2c2cccs2)c1` (stereo unspecified) belongs -1.61%; to `Cn1cc(NC(=O)Nc2ccccn2)cc(Cl)c1=O`, -7.82%; to `Cc1nc(CN)cc(NCc2ccccc2-n2cncn2)n1`, 1.88%. Consider `CC(NCc1ccc(OCc2nccn2C)cc1)c1cccnc1` (stereo unspecified), for which the cytotoxicity at 10 µM is -4.47%. To `COc1ccccc1OCc1nc2cc3c(cc2c(=O)o1)OCCCO3` belongs 1.37%.

`CCc1nnc2n1CCN(Cc1ccc3c(c1)OCCO3)C2`: the cytotoxicity at 10 µM is -6.61%. Then `CC(C)CN1CCc2[nH]cnc2C12CCN(C(=O)c1ccnn1C)CC2`, with -4.77%. To `COc1ccc(C(=O)O)cc1-c1cccc(C(C)N(C)C)c1` (stereo unspecified) belongs -7.13%; to `CCC(CO)NCc1ccc(-c2ccccc2)o1` (stereo unspecified), 4.42%. To `CCc1ccc(C(=O)NC2CCCN(c3ccn(C)n3)C2=O)o1` (stereo unspecified) belongs -2.43%. Take `CN(Cc1nc(-c2ccccc2)no1)C(=O)CNS(C)(=O)=O`: the cytotoxicity at 10 µM came out at 0.0773%.

In the case of `CS(=O)(=O)CCOc1nc(-c2ccccc2Cl)no1`, the cytotoxicity at 10 µM is -11.2%. Then `CCOC(=O)CNC(=O)c1cccnc1Sc1cc(OC)ccc1OC`, with 1.73%. Take `Cn1ccnc1SCCNC(=O)c1c[nH]nc1C1CCCCC1`: the cytotoxicity at 10 µM is -4.68%.

In the case of `COCc1cccc(NC(C)C(=O)N(C)Cc2cccc(F)c2)c1` (stereo unspecified), the cytotoxicity at 10 µM turned out to be 12.2%. Then `CC(=O)Nc1ccc(Cl)c(C(=O)N(C)C(C)c2ccncn2)c1` (stereo unspecified), with -42.6%; and `CC1=C[C@@H](CN2CCCC2)[C@H](C(C)C)C[C@H]1Cc1nnc(C)o1`, with 2.47%. Then `CCc1nccn1CCCn1ccnc1-c1[nH]cnc1C`, with 10%; and `Cc1nonc1CC(=O)N1CCC2(CCCN(C3CCOCC3)C2=O)C1` (stereo unspecified), with -95.3%; and `CN(C)CCN1CCC2(CC1)CN(c1cccnc1)C(=O)CO2`, with 1.7%.

With `O=C(Cn1cnc(NC(=O)c2ccccn2)n1)NCc1ccccc1`, the cytotoxicity at 10 µM came out at 9.97%. Take `CCCC1(CO)CCCN(C(=O)CNC(C)=O)C1` (stereo unspecified): the cytotoxicity at 10 µM came out at 3.43%.

In the case of `Cc1cnc(C(=O)NCc2ccnc(N(C)C)c2)cn1`, the cytotoxicity at 10 µM was -1.07%. Then `CCOc1ccccc1OCC(=O)NCc1ncc(C)c(OC)c1C`, with 1.09%; and `CCCn1c(C)cc(C(=O)CN2C(=O)c3ccccc3CS2(=O)=O)c1C`, with -1.94%. To `CCc1ccc(C(=O)N2CCCC(n3cncn3)C2)o1` (stereo unspecified) belongs -9.78%. Then `CN1C(=O)[C@@H]2CC[C@H]1CN(c1ncnc3ccsc13)C2`, with 0.636%; and `Cc1ccc(-c2cc(CN3CCCC(Cn4cncn4)C3)on2)cc1` (stereo unspecified), with -11.8%; and `CC(C(=O)N1CCc2sccc2C1)N1CCC(N2CCCC2)CC1` (stereo unspecified), with 10.9%.

Turning to `Cc1nn(C)c(N2CCOCC2)c1CNC1CCc2cc(F)ccc21` (stereo unspecified), the cytotoxicity at 10 µM is -9.95%. Then `CCN(CC)C(=O)Nc1cc2c(cc1SC)OCCO2`, with -7.87%.

`Cn1cnnc1C1CCCN(C(=O)c2cc(Cl)c(Cl)n2C)C1` (stereo unspecified): the cytotoxicity at 10 µM is -4.9%. Then `CCCc1noc(CN2CCN(CCC(C)C)CC2)n1`, with -1.48%. Then `COc1ccccc1C1CNC(=O)c2nc(-c3cnn(C)c3)[nH]c2C1` (stereo unspecified), with -5.33%; and `CCCN1CCC(CNC(=O)C2(c3ccccc3)CCC2)C1` (stereo unspecified), with -6.29%; and `Cc1nc(C2CCCN2Cc2nc(C)c(C)o2)no1` (stereo unspecified), with -2.53%. To `CN(C)C(=O)N1CCN(Cc2ccc3occc3c2)[C@H]2CS(=O)(=O)C[C@H]21` belongs -4.37%.

Regarding `Nc1nccc(N2C[C@@H](CN3CCCCC3)[C@@H](CO)C2)n1`, the cytotoxicity at 10 µM was -2.16%. To `Cc1noc(C)c1CN1C[C@@H](C(=O)O)[C@H](c2ccccn2)C1` belongs -6.9%. Take `CCN(C)c1ncnc2c1CCN(Cc1ccsc1)CC2`: the cytotoxicity at 10 µM stood at 1.69%. To `O=C([C@H]1CCCO1)N1CC[C@H](O)[C@@H]1Cc1cccnc1` belongs -105%; to `CN(C)S(=O)(=O)c1ccc(CNC(=O)C2CC(=O)N(C(C)(C)C)C2)cc1` (stereo unspecified), 2.13%; to `CCc1nc(C)c(C(=O)N(C)Cc2cnn(-c3cccc(OC)c3)c2)s1`, 11.7%. To `Cn1cc2ncn([C@H]3CCN(Cc4ccccc4)C3)c(=O)c2n1` belongs 2.89%; to `Cn1c(NCC(O)c2ccc(Cl)cc2)c(C#N)c(=O)n(C)c1=O` (stereo unspecified), -3.27%; to `Cc1oc(-c2ccsc2)nc1CNC(C)Cn1cccn1` (stereo unspecified), -9.81%. Then `O=C(NCC1CC1)[C@H]1C[C@H]2CN(C(=O)NCC3CCCCC3)C[C@@H]1O2`, with 3.79%.
